ChEMBL document CHEMBL1129364, “Pyrrolobenzothiazepinones and pyrrolobenzoxazepinones: novel and specific non-nucleoside HIV-1 reverse transcriptase inhibitors with antiviral activity” (J Med Chem, 1996)
Active and inactive are the calls of the source. The rule behind the calls is not given here.

Experiments:
[1] = Effective concentration against 50% survival of HIV -1 infected cells relative to uninfected untreated control (in vitro anti HIV-1 activity); assay type: functional; settings: Human immunodeficiency virus 1
In short: (§1)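 HIV-1-infected CEM T4 lymphocytes were scored for protection from cell death. […] An AZT-treated positive control was run at the same time.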

[2] = target: Human immunodeficiency virus type 1 reverse transcriptase (Human immunodeficiency virus 1, UniProt Q72547); assay: Compound was tested for Inhibition of HIV-1 RT activity.
In short: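 Recombinant HIV-1 RT (0.1 unit), 37 °C for 30 min in 50 mM Tris·HCl pH 8.2, 1 mM DTT, 80 mM KCl, 12 mM MgCl2, 0.01% Triton X-100. Template-primer poly(rA)/(dT)12-18 with [3H]dTTP or poly(rC)/(dG)12-18 with [3H]dGTP. Compounds added in DMSO (10% final). Stopped with 20% TCA; precipitate counted. IC50 is the mean of at least three experiments.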

[3] = SI - selectivity index determined from the ratio of IC50 to the ED50 determined on MT-4 cell lines of AZT-sensitive HIV strain.; assay type: functional, MT4
MT4 [4] = assay: ED50 value determined from the inhibition of HIV strain HIV-1(IIIB), activity tested on MT-4 cell lines.; assay type: functional; settings: Homo sapiens, read-out: ED50 (the source's name)
MT4 [5] = assay: IC50 value determined from the inhibition of HIV strain HIV-1 (6R), activity tested on MT-4 cell lines.; assay type: functional, cell-based; settings: Homo sapiens
MT4 [6] = assay: ED50 value determined from the inhibition of HIV strain HIV-1 (6R), activity tested on MT-4 cell lines.; assay type: functional; settings: Homo sapiens, read-out: ED50 (the source's name)
CEM-SS [7] = assay: ED50 value determined from the inhibition of HIV strain HIV-1 RF, activity tested on CEM-SS cell lines.; assay type: functional; settings: Homo sapiens, read-out: ED50 (the source's name)
[8] = tested on: Human immunodeficiency virus 1; assay: In vitro inhibitory activity against HIV-1 (A-17) HIV strain; NT ='Not active'; assay type: functional, organism-based
In short: (§2)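 ED50 measured against a panel of viruses in MT-2, MT-4 and CEM-SS cells. The panel comprised HIV-1 (6S) and (6R), the pyridinone-resistant strain A-17, HIV-1 IIIB, HIV-1 RF, a diphenyl sulfone-resistant HIV, N119, SIV MAC 251 and HIV-2 ROD.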

[9] = Selectivity index is the ratio between IC50 and ED50 from HIV-1 (IIIB) on MT-4 cell lines; assay type: functional, MT4
CEM-SS [10] = assay: IC50 value determined from the inhibition of HIV strain HIV-1 RF, activity tested on CEM-SScell lines.; assay type: functional, cell-based; settings: Homo sapiens
In short: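 Cell-protection assay: HIV-1-infected T4 lymphocytes (CEM-SS) scored for survival. The value is the drug concentration giving 50% survival of infected cells relative to uninfected untreated controls. An AZT-treated positive control was run at the same time under identical conditions. Details follow a previously reported procedure.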

[11] = tested on: Human immunodeficiency virus 2; assay: In vitro inhibitory activity against HIV-2 (ROD) HIV strain; NT ='Not active'; assay type: functional, organism-based; in short: as §2
[12] = Selectivity index is the ratio between IC50 and ED50 from HIV-1 (6R) on MT-4 cell lines; assay type: functional, MT4
MT4 [13] = assay: ED50 value determined from the inhibition of HIV strain AZT-sensitive activity tested on MT-4 cell lines.; assay type: functional; settings: Homo sapiens, read-out: ED50 (the source's name)
MT4 [14] = assay: IC50 value determined from the inhibition of HIV strain AZT-sensitive activity tested on MT-4 cell lines.; assay type: functional, cell-based; settings: Homo sapiens
MT4 [15] = assay: IC50 value determined from the inhibition of HIV strain HIV-1(IIIB), activity tested on MT-4 cell lines.; assay type: functional, cell-based; settings: Homo sapiens
CEM-SS [16] = assay: Cytotoxic concentration against 50% survival of uninfected untreated control CEM-SS cells; assay type: cell-based; settings: Homo sapiens
[17] = Selective index is the ratio between IC50 and EC50 from CEM-SS cells; assay type: functional
[18] = Effective concentration against 50% survival of HIV -1 infected cells relative to uninfected untreated control (in vitro anti HIV-1 activity); NA ='Not active'; assay type: functional, Human immunodeficiency virus 1; in short: as §1
[19] = Selective index is the ratio between IC50 and EC50; assay type: functional
In short: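 Selectivity index calculated as CEM-SS cytotoxic IC50 divided by anti-HIV-1 EC50.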

Row | SMILES | EC50 [1] [µM] | IC50 [2] [µM] | IC50 (CEM-SS [16]) [µM] | also measured
1 | CC1(c2ccccc2)Sc2ccccc2-n2cccc2C1=O (stereo not drawn) | 0.81 | 5 | – | –
2 | CCc1cc(NCc2nc3c(Cl)ccc(Cl)c3o2)c(O)nc1C [L-697661] | – | 0.15 | – | –
3 | CCC1(c2ccccc2)Oc2ccccc2-n2cccc2C1=O (stereo not drawn) | 0.47 | 0.25 | 4.9 | SI [3]: 8; EC50 (MT4 [4]): 0.13 µM; IC50 (MT4 [5]): 2.9 µM; EC50 (MT4 [6]): 1.6 µM; EC50 (CEM-SS [7]): 0.12 µM; Activity [8]: inactive; SI [9]: 25; IC50 (CEM-SS [10]): 10.4 µM; Activity [11]: inactive; SI [12]: 1.7; EC50 (MT4 [13]): 0.42 µM; IC50 (MT4 [14]): 3.3 µM; IC50 (MT4 [15]): 3.31 µM; SI [17]: 10.4
4 | CCC1(c2ccccc2)Sc2ccc(C)cc2-n2cccc2C1=O (stereo not drawn) | – | > 600 | – | IC50 [18]: Not Active
5 | CCC1(c2ccccc2)Oc2cc3ccccc3cc2-n2cccc2C1=O (stereo not drawn) | – | 150 | – | –
6 | CCCC1(CC)Oc2ccccc2-n2cccc2C1=O (stereo not drawn) | – | 10 | – | –
7 | O=C1c2cccn2-c2ccccc2OC1(CC1CC1)c1ccccc1 (stereo not drawn) | – | > 500 | 11.8 | –
8 | CCC1(c2ccccc2)C(=O)c2cccn2-c2ccccc2[S+]1[O-] (stereo not drawn) | – | 500 | – | –
9 | CCC1(c2ccccc2)C(=O)c2cccn2-c2ccccc2S1(=O)=O (stereo not drawn) | – | > 300 | – | –
10 | CCC1Oc2ccccc2-n2cccc2C1=O (stereo not drawn) | – | 100 | – | –
11 | C=CCC1(c2ccccc2)Oc2ccccc2-n2cccc2C1=O (stereo not drawn) | 0.71 | 25 | 6.4 | SI [19]: 9
12 | O=C1c2cccn2-c2ccccc2SC1c1ccccc1 (stereo not drawn) | – | 100 | 18.3 | –
13 | CCC1(CC=C(C)C)Oc2ccccc2-n2cccc2C1=O (stereo not drawn) | 1.35 | – | 45.2 | SI [19]: 35
